Results published in ChEMBL document CHEMBL3244026, “Synthesis of 4'- and 5'-hydroxyoxprenolol:pharmacologically active ring-hydroxylated metabolites of oxprenolol” (J Med Chem, 1979).

How the values were obtained:
Format in all cases: tissue-based
Details in all cases: Trachea
Cavia porcellus [1] = species: Cavia porcellus; assay: Antagonist activity at beta adrenergic receptor in guinea pig tracheal strips assessed as inhibition of 10^-5 M isoproterenol-induced tracheal relaxation incubated 1 hr prior to testing
In short: (§1)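 Guinea pig tracheal strips in 10-mL baths, precontracted with carbachol 10^-7 M. Two cumulative isoproterenol dose-response curves per strip: control, then a 1 h wash, then antagonist added 1 h before the second curve. Dose ratio is the antilog of the difference in −log molar isoproterenol ED50. Apparent K_B = [antagonist]/(dose ratio − 1), using three antagonist concentrations (Furchgott).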

Cavia porcellus [2] = species: Cavia porcellus; assay: Antagonist activity at beta adrenergic receptor in guinea pig tracheal strips assessed as inhibition of isoproterenol-induced tracheal relaxation incubated 1 hr prior to testing; in short: as §1
Cavia porcellus [3] = species: Cavia porcellus; assay: Antagonist activity at beta adrenergic receptor in guinea pig tracheal strips assessed as inhibition of 10^-6 M isoproterenol-induced tracheal relaxation incubated 1 hr prior to testing; in short: as §1
Cavia porcellus [4] = species: Cavia porcellus; assay: Antagonist activity at beta adrenergic receptor in guinea pig tracheal strips assessed as inhibition of 10^-7 M isoproterenol-induced tracheal relaxation incubated 1 hr prior to testing; in short: as §1

Kb (Cavia porcellus [1])	inhibition (Cavia porcellus [2])	Kb (Cavia porcellus [3])	Kb (Cavia porcellus [4])	Compound
101 nM	Dose-dependent effect	37.9 nM	34.8 nM	C=CCOc1ccc(O)cc1OCC(O)CNC(C)C (stereo unspecified)
	Dose-dependent effect	5.81 nM	2.61 nM	C=CCOc1ccccc1OCC(O)CNC(C)C (stereo unspecified)
122 nM	Dose-dependent effect	45.5 nM	26.5 nM	C=CCOc1cc(O)ccc1OCC(O)CNC(C)C (stereo unspecified)
